Experimental data published in ChEMBL document CHEMBL3351553 (J Med Chem, 2014).
Converted amounts (≈) assume the structure as drawn.

Assays:
Staphylococcus aureus = test: Antimicrobial activity against Staphylococcus aureus UAMS1 incubated for 16 hrs by CLSI based method; assay type: functional; details: UAMS1, 16 h
[1] = Inhibition of Staphylococcus aureus topoisomerase 4 assessed as reduction in decatenation of kDNA at 100 to 500 uM by gel electrophoresis method
How it was run: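 Compounds were in DMSO, with water or DMSO as vehicle controls. Reactions were stopped with STEB plus chloroform:isoamyl alcohol and run on 1% agarose TAE gels stained with ethidium bromide. IC50 was taken from densitometry against reactions with and without enzyme.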

DNA gyrase = DNA gyrase (Staphylococcus aureus, UniProt P0A0K8+P20831); test: Inhibition of Staphylococcus aureus DNA gyrase assessed as reduction in enzyme-catalyzed supercoiling of relaxed circular pBR322 DNA by agarose gel electrophoresis; assay type: protein-complex assay
DNA gyrase, sequence (P0A0K8 whole entry): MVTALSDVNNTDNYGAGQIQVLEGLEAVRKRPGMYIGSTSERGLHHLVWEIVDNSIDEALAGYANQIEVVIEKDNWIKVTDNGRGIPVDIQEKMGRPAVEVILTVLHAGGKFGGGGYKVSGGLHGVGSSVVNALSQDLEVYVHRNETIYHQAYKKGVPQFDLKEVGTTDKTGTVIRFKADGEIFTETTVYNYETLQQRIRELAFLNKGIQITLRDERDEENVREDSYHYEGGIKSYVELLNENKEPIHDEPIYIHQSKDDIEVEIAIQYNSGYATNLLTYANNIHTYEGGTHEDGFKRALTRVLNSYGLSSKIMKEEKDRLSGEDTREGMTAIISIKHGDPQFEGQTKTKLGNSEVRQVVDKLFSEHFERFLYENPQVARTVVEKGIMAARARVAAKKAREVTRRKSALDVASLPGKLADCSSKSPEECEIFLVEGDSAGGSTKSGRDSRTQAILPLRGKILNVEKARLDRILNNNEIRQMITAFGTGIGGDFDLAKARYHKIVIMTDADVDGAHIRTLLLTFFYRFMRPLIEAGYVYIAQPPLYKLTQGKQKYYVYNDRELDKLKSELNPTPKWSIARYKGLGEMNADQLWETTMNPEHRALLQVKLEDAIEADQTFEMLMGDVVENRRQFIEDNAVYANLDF
DNA gyrase, sequence (P20831 whole entry): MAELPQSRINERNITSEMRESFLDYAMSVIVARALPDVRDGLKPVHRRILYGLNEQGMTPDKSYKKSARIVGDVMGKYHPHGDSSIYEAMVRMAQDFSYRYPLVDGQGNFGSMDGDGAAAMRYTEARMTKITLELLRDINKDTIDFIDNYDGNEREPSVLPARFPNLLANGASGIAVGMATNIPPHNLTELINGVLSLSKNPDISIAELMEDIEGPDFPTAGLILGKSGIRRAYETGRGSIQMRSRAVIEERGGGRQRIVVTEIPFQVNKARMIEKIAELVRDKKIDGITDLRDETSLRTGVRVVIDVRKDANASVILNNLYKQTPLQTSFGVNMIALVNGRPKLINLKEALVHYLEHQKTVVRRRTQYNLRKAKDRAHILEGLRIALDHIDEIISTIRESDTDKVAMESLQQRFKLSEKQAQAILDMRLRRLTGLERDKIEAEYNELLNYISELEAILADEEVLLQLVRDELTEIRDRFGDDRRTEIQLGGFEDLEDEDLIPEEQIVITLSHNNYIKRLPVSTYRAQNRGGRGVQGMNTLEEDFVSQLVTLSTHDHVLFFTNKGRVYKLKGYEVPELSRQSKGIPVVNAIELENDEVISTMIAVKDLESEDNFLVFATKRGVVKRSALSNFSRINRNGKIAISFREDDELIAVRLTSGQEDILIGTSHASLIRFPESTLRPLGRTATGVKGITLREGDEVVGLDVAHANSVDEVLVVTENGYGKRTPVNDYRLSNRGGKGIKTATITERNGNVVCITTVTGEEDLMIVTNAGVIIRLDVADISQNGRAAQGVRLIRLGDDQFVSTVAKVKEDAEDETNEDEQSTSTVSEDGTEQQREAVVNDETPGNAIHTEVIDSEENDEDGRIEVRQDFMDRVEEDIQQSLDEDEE
How it was run: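 Recombinant S. aureus gyrase kit, 0.5 U enzyme, relaxed pBR322 (250 ng/μL) in 40 mM HEPES·KOH pH 7.6, 10 mM Mg acetate, 10 mM DTT, 2 mM ATP, 500 mM K glutamate, 0.5 mg/mL albumin; 37 °C, 30 min.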

Row | Compound | MIC (Staphylococcus aureus) | IC50 [1] | IC50 (DNA gyrase)
1 | CC(C)(C)c1ccc(C(=O)N2CCC(C(O)(c3ccccc3)c3ccccc3)CC2)cc1 | > 256 µg/mL | > 333 µM | 93 µM
2 | OC(CCCN1CCC(C(O)(c2ccccc2)c2ccccc2)CC1)c1ccc(-c2ccccc2)cc1 (stereo not drawn) | 8 µg/mL (≈ 16.3 µM) | 100 µM | 13 µM
3 | CN(C)c1ccc(CCN2CCC(C(O)(c3ccccc3)c3ccccc3)CC2)cc1 | > 256 µg/mL | – | > 333 µM
4 | COc1ccccc1CN1CCC(C(O)(c2ccccc2)c2ccccc2)CC1 | 128 µg/mL (≈ 330 µM) | – | –
5 | COC(=O)c1ccc(CN2CCC(C(O)(c3ccccc3)c3ccccc3)CC2)cc1 | > 256 µg/mL | – | –
6 | OC(c1ccccc1)(c1ccccc1)C1CCN(Cc2ccc(-c3cccs3)cc2)CC1 | 32 µg/mL (≈ 72.8 µM) | – | –
7 | CC(C)c1ccc(CN2CCC(C(O)(c3ccccc3)c3ccccc3)CC2)cc1 | 32 µg/mL (≈ 80.1 µM) | – | –
8 | O=[N+]([O-])c1ccc(CCN2CCC(C(O)(c3ccccc3)c3ccccc3)CC2)cc1 | 64 µg/mL (≈ 154 µM) | > 333 µM | 263 µM
9 | CC(C)(C)c1ccc(C(O)CCCN2CCC(=C(c3ccccc3)c3ccccc3)CC2)cc1 (stereo not drawn) | > 256 µg/mL | – | –
10 | OC(c1ccccc1)(c1ccccc1)C1CCN(Cc2ccccc2F)CC1 | > 256 µg/mL | – | –
11 | CC(C)(C)c1ccc(C(O)CCCN2CCC(C(c3ccccc3)c3ccccc3)CC2)cc1 (stereo not drawn) | 8 µg/mL (≈ 17.6 µM) | – | –
12 | COc1ccc(C(O)CCCN2CCC(C(O)(c3ccccc3)c3ccccc3)CC2)cc1 (stereo not drawn) | > 256 µg/mL | > 333 µM | > 500 µM
13 | CC(C)(C)c1ccc(C(N)CCCN2CCC(C(O)(c3ccccc3)c3ccccc3)CC2)cc1 (stereo not drawn) | 16 µg/mL (≈ 34 µM) | > 333 µM | –
14 | OC(c1ccccc1)(c1ccccc1)C1CCN(CCc2ccc(F)cc2)CC1 | 128 µg/mL (≈ 329 µM) | – | > 333 µM
15 | CC(C)(C(=O)O)c1ccc(C(O)CCCN2CCC(C(O)(c3ccccc3)c3ccccc3)CC2)cc1 (stereo not drawn) [FEXOFENADINE] | > 256 µg/mL | > 333 µM | > 500 µM
16 | COC(=O)C(C)(C)c1ccc(C(O)CCCN2CCC(C(O)(c3ccccc3)c3ccccc3)CC2)cc1 (stereo not drawn) | > 256 µg/mL | > 333 µM | > 500 µM
17 | OC(c1ccccc1)(c1ccccc1)C1CCN(Cc2ccc(-c3ccsc3)cc2)CC1 | 16 µg/mL (≈ 36.4 µM) | – | –
18 | CC1(c2ccc(CCN3CCC(C(O)(c4ccccc4)c4ccccc4)CC3)cc2)COC1 | > 256 µg/mL | – | > 333 µM
19 | O=C(O)c1ccc(C(O)CCCN2CCC(C(O)(c3ccccc3)c3ccccc3)CC2)cc1 (stereo not drawn) | > 256 µg/mL | > 333 µM | > 500 µM
20 | OC(c1ccccc1)(c1ccccc1)C1CCN(CCc2ccc(-c3cccnc3)cc2)CC1 | 32 µg/mL (≈ 71.3 µM) | 280 µM | 250 µM

Row | Compound | MIC (Staphylococcus aureus) | IC50 [1] | IC50 (DNA gyrase)
21 | Cc1ccccc1CN1CCC(C(O)(c2ccccc2)c2ccccc2)CC1 | 128 µg/mL (≈ 345 µM) | – | –
22 | N#Cc1ccccc1CN1CCC(C(O)(c2ccccc2)c2ccccc2)CC1 | > 256 µg/mL | – | –
23 | CC(C)(C)c1ccc(C(O)CN2CCC(C(O)(c3ccccc3)c3ccccc3)CC2)cc1 (stereo not drawn) | 16 µg/mL (≈ 36.1 µM) | 100 µM | –
24 | CC(C)(C)c1ccc(C(=O)CCN2CCC(C(O)(c3ccccc3)c3ccccc3)CC2)cc1 | 32 µg/mL (≈ 70.2 µM) | 133 µM | 90 µM
25 | CC(C)(C)c1ccc(CCN2CCC(C(O)(c3ccccc3)c3ccccc3)CC2)cn1 | 64 µg/mL (≈ 149 µM) | – | > 333 µM
26 | OC(c1ccccc1)(c1ccccc1)C1CCN(Cc2ccc(C(F)(F)F)cc2)CC1 | > 256 µg/mL | – | –
27 | O=C(O)c1ccc(CN2CCC(C(O)(c3ccccc3)c3ccccc3)CC2)cc1 | > 256 µg/mL | – | –
28 | OC(c1ccccc1)(c1ccccc1)C1CCN(Cc2ccc(F)cc2)CC1 | > 256 µg/mL | – | –
29 | CC(C)(C)c1ccc(CN2CCC(C(O)(c3ccccc3)c3ccccc3)CC2)cc1 | – | 213 µM | 90 µM
30 | OC(c1ccccc1)(c1ccccc1)C1CCN(CCc2ccc(C(F)(F)F)cc2)CC1 | 16 µg/mL (≈ 36.4 µM) | > 333 µM | 17 µM
31 | CC(C)c1ccc(C(O)CCCN2CCC(C(O)(c3ccccc3)c3ccccc3)CC2)cc1 (stereo not drawn) | 32 µg/mL (≈ 69.9 µM) | 273 µM | –
32 | COc1ccc(CN2CCC(C(O)(c3ccccc3)c3ccccc3)CC2)cc1 | 128 µg/mL (≈ 330 µM) | – | –
33 | CC(C)(C)c1ccccc1CCN1CCC(C(O)(c2ccccc2)c2ccccc2)CC1 | 16 µg/mL (≈ 37.4 µM) | – | –
34 | OC(CCCN1CCC(C(O)(c2ccccc2)c2ccccc2)CC1)c1ccc(F)cc1 (stereo not drawn) | 128 µg/mL (≈ 295 µM) | > 333 µM | > 500 µM
35 | OC(c1ccccc1)(c1ccccc1)C1CCN(CCc2ccc(Cl)cc2)CC1 | 32 µg/mL (≈ 78.8 µM) | 267 µM | 260 µM
36 | Nc1ccc(CCN2CCC(C(O)(c3ccccc3)c3ccccc3)CC2)cc1 | > 256 µg/mL | > 333 µM | 93 µM
37 | Oc1ccccc1CN1CCC(C(O)(c2ccccc2)c2ccccc2)CC1 | 64 µg/mL (≈ 171 µM) | – | –
38 | OC(c1ccccc1)(c1ccccc1)C1CCN(Cc2ccc(-c3ccco3)cc2)CC1 | 32 µg/mL (≈ 75.6 µM) | – | –
39 | Oc1cccc(CN2CCC(C(O)(c3ccccc3)c3ccccc3)CC2)c1 | > 256 µg/mL | – | –
